Measurements as given in ChEMBL document CHEMBL2417386, “Novel conjugated quinoline-indoles compromise Plasmodium falciparum mitochondrial function and show promising antimalarial activity” (J Med Chem, 2013).

Assays:
[1] = system: Plasmodium falciparum; assay: Antimalarial activity against mid to late trophozoite stage of Plasmodium falciparum 3D7 infected in RBC assessed as abnormal mitochondria at 0.6 uM after 0.5 hrs by MitoTracker Red CMXRos-based fluorescence microscopic analysis relative to untreated control; assay type: functional
[2] = system: Plasmodium falciparum; assay: Antimalarial activity against Plasmodium falciparum 3D7 infected in RBC assessed as growth inhibition after 48 hrs by SYBR Green-I fluorescence assay; assay type: functional, organism-based; conditions: 3D7, 48 h
In short: (§1)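 Parasite-infected red cells exposed to compound for 48 h; growth read by SYBR Green-I fluorescence; IC50 derived. Where a ± is given, it is the standard deviation of three individual experiments.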

[3] = Selectivity index, ratio of IC50 for HEK293 cells to IC50 for Plasmodium falciparum 3D7 after 72 hrs; assay type: toxicity, cell-based; conditions: human, read-out: Ratio IC50
In short: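 Parasite (3D7) viability assay and HEK293 viability assay, each with a 72 h exposure. Index taken as the ratio of the IC50 values, HEK293 over 3D7.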

[4] = Inhibition of beta-hematin formation after 24 hrs by spectrophotometric analysis in presence of nonidet P40; assay type: functional
[5] = system: Plasmodium falciparum; assay: Antimalarial activity against trophozoite stage of Plasmodium falciparum 3D7 infected in RBC assessed as growth inhibition after 5 hrs by SYBR Green-I fluorescence assay; assay type: functional, organism-based; conditions: 3D7, 5 h
In short: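 Trophozoite-stage parasites pulsed with compound for 5 h. Drug then washed out and parasites cultured a further 43 h before survival was assessed.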

[6] = system: Plasmodium falciparum; assay: Antimalarial activity against mid to late trophozoite stage of Plasmodium falciparum 3D7 infected in RBC assessed as abnormal mitochondria at 3 uM after 0.5 hrs by MitoTracker Red CMXRos-based fluorescence microscopic analysis relative to untreated control; assay type: functional
[7] = system: Plasmodium falciparum; assay: Antimalarial activity against mid to late trophozoite stage of Plasmodium falciparum 3D7 infected in RBC assessed as nonviable parasite at 3 uM after 0.5 hrs by SYTO 61 staining-based flow cytometric analysis relative to untreated control; assay type: functional
[8] = system: Plasmodium falciparum; assay: Antimalarial activity against mid to late trophozoite stage of Plasmodium falciparum 3D7 infected in RBC assessed as nonviable parasite at 0.6 uM after 0.5 hrs by SYTO 61 staining-based flow cytometric analysis relative to untreated control; assay type: functional
[9] = system: Plasmodium falciparum; assay: Ratio of IC50 for trophozoite stage of Plasmodium falciparum 3D7 infected in RBC after 5 hrs to IC50 for Plasmodium falciparum 3D7 infected in RBC after 48 hrs; assay type: functional
[10] = system: Plasmodium falciparum; assay: Gametocytocidal activity against synchronous stage 4 to 5 of transgenic Plasmodium falciparum NF54 gametocyte harboring pfs16 promoter assessed as parasite viability after 72 hrs by MitoTracker Red CMXRos-based assay; assay type: functional, organism-based; conditions: NF54, 72 h
[11] = system: Plasmodium falciparum; assay: Ratio of IC50 for trophozoite stage of Plasmodium falciparum 3D7 infected in RBC after 5 hrs in presence of 0.2 uM ALLN to IC50 for trophozoite stage of Plasmodium falciparum 3D7 infected in RBC after 5 hrs in absence of ALLN; assay type: functional
In short: (§2)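 Trophozoite-stage parasites pulsed 5 h with compound, with or without ALLN (0.2 or 5 μM). Drug and ALLN then removed; culture continued a further 43 h before survival was assessed. Antagonism expressed as the ratio of IC50 with ALLN to IC50 without ALLN.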

[12] = system: Plasmodium falciparum; assay: Gametocytocidal activity against synchronous stage 1 to 3 of transgenic Plasmodium falciparum NF54 gametocyte harboring pfs16 promoter assessed as parasite viability after 72 hrs by luciferase reporter gene assay; assay type: functional, organism-based; conditions: NF54, 72 h
[13] = system: Plasmodium falciparum; assay: Ratio of IC50 for trophozoite stage of Plasmodium falciparum 3D7 infected in RBC after 5 hrs in presence of 5 uM ALLN to IC50 for trophozoite stage of Plasmodium falciparum 3D7 infected in RBC after 5 hrs in absence of ALLN; assay type: functional; in short: as §2
[14] = system: Plasmodium falciparum; assay: Antimalarial activity against mid to late trophozoite stage of Plasmodium falciparum 3D7 infected in RBC assessed as abnormal mitochondria at 15 uM after 0.5 hrs by MitoTracker Red CMXRos-based fluorescence microscopic analysis relative to untreated control; assay type: functional
[15] = system: Plasmodium falciparum; assay: Antimalarial activity against mid to late trophozoite stage of Plasmodium falciparum 3D7 infected in RBC assessed as nonviable parasite at 15 uM after 0.5 hrs by SYTO 61 staining-based flow cytometric analysis relative to untreated control; assay type: functional
[16] = system: Plasmodium falciparum; assay: Resistant index, ratio of IC50 for Plasmodium falciparum K1 to IC50 for Plasmodium falciparum 3D7; assay type: functional
In short: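 Ratio of K1 to 3D7 IC50 values. Each IC50 comes from a 48 h drug exposure of the P. falciparum strain, with growth read by SYBR Green-I fluorescence. Where spread is given, it is the standard deviation of three individual experiments.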

[17] = system: Plasmodium falciparum; assay: Gametocytocidal activity against asexual stage of transgenic Plasmodium falciparum NF54 gametocyte harboring pfs16 promoter assessed as parasite viability after 72 hrs by luciferase reporter gene assay; assay type: functional, organism-based; conditions: NF54, 72 h
[18] = system: Plasmodium falciparum; assay: Antimalarial activity against Plasmodium falciparum K1 infected in RBC assessed as growth inhibition after 48 hrs by SYBR Green-I fluorescence assay; assay type: functional, organism-based; conditions: K1, 48 h; in short: as §1
[19] = system: Plasmodium falciparum; assay: Antimalarial activity against mid to late trophozoite stage of Plasmodium falciparum 3D7 infected in RBC assessed as nonviable parasite at 0.0002 uM after 0.5 hrs by SYTO 61 staining-based flow cytometric analysis relative to untreated control; assay type: functional
[20] = system: Plasmodium falciparum; assay: Antimalarial activity against mid to late trophozoite stage of Plasmodium falciparum 3D7 infected in RBC assessed as abnormal mitochondria at 0.001 uM after 0.5 hrs by MitoTracker Red CMXRos-based fluorescence microscopic analysis relative to untreated control; assay type: functional
[21] = system: Plasmodium falciparum; assay: Antimalarial activity against mid to late trophozoite stage of Plasmodium falciparum 3D7 infected in RBC assessed as abnormal mitochondria at 0.0002 uM after 0.5 hrs by MitoTracker Red CMXRos-based fluorescence microscopic analysis relative to untreated control; assay type: functional
[22] = system: Plasmodium falciparum; assay: Antimalarial activity against mid to late trophozoite stage of Plasmodium falciparum 3D7 infected in RBC assessed as nonviable parasite at 0.001 uM after 0.5 hrs by SYTO 61 staining-based flow cytometric analysis relative to untreated control; assay type: functional

Row | Structure (SMILES) | IC50 [2] | selectivity ratio at 72 h [3] | IC50 [4] | IC50 [5] | Ratio IC50 [9] | Ratio IC50 [11] | Ratio IC50 [13] | Ratio IC50 [16] | IC50 [18] | other results
1 | C[n+]1c(/C=C/c2c[nH]c3ccccc23)cc(N)c2ccccc21.[I-] | 0.2 µM | 35 | 1400 µM | 1 µM | 5 | 1.5 | 3 | 0.6 | 0.12 µM | Activity [1]: 18%; Activity [6]: 91%; Activity [7]: 73%; Activity [8]: 8%; IC50 [10]: 4 µM; IC50 [12]: 0.3 µM; Activity [14]: 100%; Activity [15]: 81%; IC50 [17]: 0.1 µM
2 | C[n+]1c(/C=C/c2n[nH]c3ccccc23)cc(N)c2ccccc21.[I-] | 0.7 µM | 107 | 1500 µM |  |  |  |  | 0.3 | 0.23 µM | 
3 | CN(C)c1ccc2nc3ccc(N(C)C)cc3[s+]c2c1.[Cl-] [METHYLENE BLUE ANHYDROUS] | 0.02 µM |  |  | 0.03 µM | 1.5 | 2.1 | 3.2 |  | 0.008 µM | 
4 | C[C@H]1[C@H](OC(=O)CCC(=O)O)O[C@@H]2O[C@@]3(C)CC[C@H]4[C@H](C)CC[C@@H]1[C@@]24OO3 [ARTESUNATE] |  |  |  |  |  |  |  |  |  | IC50 [10]: 0.008 µM
5 | CCCC[n+]1c(/C=C/c2c[nH]c3ccccc23)cc(N)c2ccccc21 | 0.45 µM | 4 |  |  |  |  |  |  | 0.44 µM | 
6 | CCN(CC)CCCC(C)Nc1cc(/C=C/c2c[nH]c3ccccc23)nc2ccccc12 (stereo unspecified) | 0.1 µM | 87 | 1100 µM | 0.17 µM | 1.7 | 1.6 | 2.6 | 3 | 0.33 µM | 
7 | Cc1cc(N)c2ccccc2[n+]1C | > 4 µM |  |  |  |  |  |  |  | > 5 µM | 
8 | CC1(C)N=C(N)N=C(N)N1OCCCOc1cc(Cl)c(Cl)cc1Cl | 0.00046 µM |  |  | 0.0004 µM | 0.9 | 0.7 | 0.7 |  |  | Activity [19]: 40%; Activity [20]: 3%; Activity [21]: 3%; Activity [22]: 73%
9 | Nc1cc(CCc2c[nH]c3ccccc23)nc2ccccc12 | 0.9 µM | 67 |  |  |  |  |  |  | 2.2 µM | 
